Where two headings read alike, the source gives them in different places. Values belong to the compound of their own block, whether it stands above or below them. Residues, ends and D or L forms follow the SMILES beside them. *: point of attachment. Cbz = O=C(OCc1ccccc1)*; OtBu = CC(C)(C)O*
How the values were obtained:
Format in all cases: cell-based, human
NF-κB [1] = assay: NF-κB luciferase reporter assay, antagonists with TNFα stimulation; settings: for effect on NF-κB expression / effect on NF-κB pathway activity / mode of action on NF-κB signaling: TNFα stimulated, 24 h; for effect on NF-κB pathway activity: at low micromolar concentrations; for EC50: Homo sapiens, HEK293, 24 h, read-out: EC50 (NF-kB reporter)
HEK293 cells = settings: for IC50: Homo sapiens, HEK293, 24 h, read-out: IC50 (cell viability)
NF-κB [2] = assay: NF-κB luciferase reporter assay, agonists without TNFα; settings: HEK293 reporter cells, no TNFα, 24 h
In short: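 HEK293 stable NF-κB GFP-luciferase reporter line grown in DMEM with 10% FBS and 1% pen/strep at 37°C, 5% CO2. Seeded 1x10^4/well (96-well) or 1x10^3/well (384-well) 12 h before dosing across a concentration range in fresh medium, with vehicle-only controls. Incubated 24 h, then luminescence read. Drug/vehicle luminescence ratio plotted against log10 concentration to derive EC50. Triplicate or quadruplicate doses, ≥3 experiments.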

MAF1329 ependymoma cells = system: MAF1329 ependymoma cells
[3] = at low or mid-range micromolar concentrations
[4] = at low micromolar concentrations

SMILES: CCNC(=O)[C@H]1O[C@@H](n2cnc3c(N)nc(NCCc4ccc(CCC(=O)O)cc4)nc32)[C@H](O)[C@@H]1O [CGS 21680]
NF-κB agonist effect (NF-κB [2]): no effect

SMILES: COc1cc(O)cc(O)c1C(=O)/C=C/c1ccccc1 [Cardamonin]
effect on NF-κB pathway activity (NF-κB [1]): act as agonists and increased pathway activity
change in cell viability of MAF1329 (MAF1329 ependymoma cells; C11orf95-RELA fusion positive ependymoma cell culture): no change in cell viability
effect on cell viability (HEK293 cells; [4]): without effecting cell viability

SMILES: CC1=C(O)C(=O)C=C2C1=CC=C1[C@@]2(C)CC[C@@]2(C)[C@@H]3C[C@](C)(C(=O)O)CC[C@]3(C)CC[C@]12C [Celastrol]
EC50 (NF-κB [1]): 0.082 µM
effect on NF-κB pathway activity (NF-κB [1]): act as agonists and increased pathway activity
IC50 (MAF1329 ependymoma cells; Homo sapiens, read-out: IC50 (cell viability of MAF1329)): 1.7 µM
IC50 (HEK293 cells): 0.475 µM
effect on cell viability (HEK293 cells; [4]): without effecting cell viability

SMILES: O=C(Nc1cc(C(F)(F)F)cc(C(F)(F)F)c1)c1cc(Cl)ccc1O [IMD 0354]
mode of action on NF-κB signaling (NF-κB [1]; HEK-293 reporter cells): work antagonistically
EC50 (NF-κB [1]): 0.292 µM
IC50 (HEK293 cells): 1.56 µM
effect on cell viability (HEK293 cells; at low concentrations): did not result in a decrease of cell viability

SMILES: CC[C@H](C)[C@H](NC(=O)OCc1ccccc1)C(=O)N[C@@H](CCC(=O)OC(C)(C)C)C(=O)N[C@@H](C)C(=O)N[C@H](C=O)CC(C)C [PSI] (Cbz-IE(OtBu)AL-aldehyde)
effect on NF-κB pathway activity (NF-κB [1]): act as agonists and increased pathway activity
effect on cell viability (HEK293 cells): without effecting cell viability

SMILES: CC(=O)O[C@@]12C[C@@H](C)[C@@]3(O)[C@@H](C=C(CO)C[C@]4(O)C(=O)C(C)=C[C@@H]34)[C@@H]1C2(C)C [Prostratin]
concentration at which NF-κB agonist activity was seen (NF-κB [2]): 1000 nM

SMILES: [O-][S+](c1ccccc1)c1ccc2nnnn2n1 (stereo not drawn) [Ro106–9920]
effect on cell viability (HEK293 cells): did not result in a decrease of cell viability

SMILES: C=C(C)[C@@H]1CC[C@]2(C(=O)O)CC[C@]3(C)[C@H](CC[C@@H]4[C@@]5(C)CC[C@H](O)C(C)(C)[C@@H]5CC[C@]43C)[C@@H]12 [betulinic acid, Betulinic acid]
concentration at which NF-κB agonist activity was seen (NF-κB [2]): 100,000 nM

The next lines start with results.

effect on NF-κB expression (NF-κB [1]; [3]): agonistic effect
SMILES: Cc1ccc(S(=O)(=O)/C=C/C#N)cc1 [BAY 11–7082]
cytotoxic effect (HEK293 cells): no cytotoxic effect

effect on NF-κB expression (NF-κB [1]; [3]): agonistic effect
SMILES: CC(C)(C)c1ccc(S(=O)(=O)/C=C/C#N)cc1 [BAY 11–7085]
cytotoxic effect (HEK293 cells): no cytotoxic effect

effect on NF-κB expression (NF-κB [1]; [3]): agonistic effect
SMILES: Br.Cc1cc2nc(NCCCO)n(CC(=O)c3cc(C(C)(C)C)c(O)c(C(C)(C)C)c3)c2cc1C [CID 2858522]
cytotoxic effect (HEK293 cells): no cytotoxic effect

effect on NF-κB expression (NF-κB [1]; HEK-293 reporter cells): no specific effect
SMILES: O=C(c1ccc(Nc2nccc(-c3cc4ccccc4s3)n2)cc1)N1CCC(N2CCCC2)CC1 [IKK-16]
effect on cell viability (HEK293 cells): no specific effect

effect on NF-κB expression (NF-κB [1]; HEK-293 reporter cells): no specific effect
EC50 (NF-κB [1]): 35 µM
SMILES: O=c1cc(-c2ccc(O)c(O)c2)oc2cc(O)cc(O)c12 [Luteolin]
IC50 (HEK293 cells): > 100 µM

mode of action on NF-κB signaling (NF-κB [1]; HEK-293 reporter cells): work antagonistically
SMILES: C[C@]1(CO)CN(c2cc(C(=O)Nc3ccc4c(c3)-c3c(c(C(N)=O)nn3-c3ccc(F)cc3)CC4)c(Cl)cn2)C[C@@]1(C)CO [PF-184]
effect on cell viability (HEK293 cells): did not result in a decrease of cell viability

EC50 (NF-κB [1]): > 100 µM
effect on NF-κB expression (NF-κB [1]; [3]): agonistic effect
SMILES: Oc1cc(O)cc(/C=C/c2ccc(O)c(O)c2)c1 [Piceatannol]
cytotoxic effect (HEK293 cells): no cytotoxic effect
IC50 (HEK293 cells): > 100 µM

EC50 (NF-κB [1]): 4.27 µM
SMILES: CS(=O)(=O)N1CCN(Cc2cc3nc(-c4cccc5[nH]ncc45)nc(N4CCOCC4)c3s2)CC1 [Pictalisib, 2-(1 H -Indazol-4-yl)-6-(4-methanesulfonyl-piperazin-1-ylmethyl)-4-morpholin-4-yl-thieno[3,2-d]pyrimidine]
IC50 (HEK293 cells): 7.47 µM

EC50 (NF-κB [1]): < 0.001 µM
SMILES: NC(=O)Nc1sc(-c2ccc(F)cc2)cc1C(N)=O [TCPA-1, 2-[(Aminocarbonyl)amino]-5-(4-fluorophenyl)-3-thiophenecarboxamide]
effect on cell viability (HEK293 cells; at low concentrations): did not result in a decrease of cell viability

— publication PMC8867604 (European journal of pharmacology, 2020)
